In ChEMBL document CHEMBL1137637, “Quinuclidine derivatives as potential antiparasitics” (Antimicrob Agents Chemother, 2007):
Values after ≈ are worked out from the molar mass of the structure shown.

Tests used:
[1] = test system: Leishmania donovani; assay: Antileishmanial activity against Leishmania donovani MHOM/ET/67/L82 axenic amastigotes after 72 hrs by resazurin assay; format: functional, organism-based; conditions: MHOM/ET/67/L82, 72 h
In short: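 L. donovani MHOM/ET/67/L82 amastigotes grown axenically at 37°C in synthetic minimal medium at pH 5.4 with 10% heat-inactivated FBS under 5% CO2. 1 × 10⁵ amastigotes per well with seven threefold dilutions, 30 to 0.041 μg/ml. After 72 h, resazurin added for 2–4 h more. Fluorescence read at ex 536/em 588 nm. IC50 taken from sigmoidal curve. Run in duplicate, with an independent repeat for actives.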

[2] = target: T1, Squalene synthase (Homo sapiens, UniProt P37268); assay: Inhibition of human recombinant squalene synthase expressed in Escherichia coli BL21(DE3 pLysS) by liquid scintillation counter
T1 sequence (P37268 whole entry): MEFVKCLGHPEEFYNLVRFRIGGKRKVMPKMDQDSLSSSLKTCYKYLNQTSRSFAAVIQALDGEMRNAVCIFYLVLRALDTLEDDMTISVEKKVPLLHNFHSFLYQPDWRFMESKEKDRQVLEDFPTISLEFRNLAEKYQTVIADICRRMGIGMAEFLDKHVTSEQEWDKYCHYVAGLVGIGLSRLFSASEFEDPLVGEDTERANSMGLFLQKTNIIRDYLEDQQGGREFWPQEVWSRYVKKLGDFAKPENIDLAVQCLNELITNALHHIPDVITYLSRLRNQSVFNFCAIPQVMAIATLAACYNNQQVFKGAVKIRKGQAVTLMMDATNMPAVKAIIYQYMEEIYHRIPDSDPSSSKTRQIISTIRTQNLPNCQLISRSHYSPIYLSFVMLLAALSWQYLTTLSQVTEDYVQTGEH
In short: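 Human SQS in extracts of E. coli BL21(DE3 pLysS) carrying pHSS16, assayed under the same conditions as the L. major enzyme. Buffer: phosphate pH 7.4, MgCl2, CHAPS, Tween 80, DTT, BSA, and NADPH with a regenerating system. Substrate 0.5 μM radiolabelled farnesyl pyrophosphate. Squalene band radioactivity counted by scintillation.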

[3] = test system: Leishmania amazonensis; assay: Antileishmanial activity against Leishmania mexicana amazonensis promastigotes by trypan blue exclusion method; format: functional, organism-based
In short: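 L. mexicana amazonensis promastigotes cultured in liver infusion-tryptose medium with lactalbumin and 10% FCS at 26°C, unagitated. Cultures started at 2 × 10⁶ cells/ml and drug added at 0.5–1 × 10⁷ cells/ml. Density counted by electronic particle counter and hemocytometer. Viability by trypan blue exclusion. Triplicate growth experiments.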

[4] = test system: L6; assay: Cytotoxicity against rat L6 cells after 72 hrs by resazurin assay; format: cell-based; conditions: L6, 72 h
In short: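 L-6 cells seeded at 4 × 10⁴ cells/ml in RPMI 1640 with 10% FBS and 2 mM L-glutamine. After 24 h, medium replaced with serial drug dilution and incubated for 72 h at 37°C in 5% CO2. Resazurin added for 2–4 h, fluorescence read at ex 536/em 588 nm. IC50 from sigmoidal curve. Duplicate, with an independent repeat for actives.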

[5] = test system: Leishmania amazonensis; assay: Inhibition of sterol biosynthesis in Leishmania mexicana amazonensis promastigotes assessed as reduction in endogenous episterol level at 0.1 uM after 96 hrs by gas-liquid chromatography; format: functional; design: scale not given: the % may be the effect or the level left
In short: (§1)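 L. mexicana promastigotes exposed to compound for 96 h. Total lipids extracted and neutral sterols separated from polar lipids by silicic acid column chromatography. Sterols analysed by TLC and by quantitative capillary gas-liquid chromatography with mass spectrometry. Composition expressed as mass % of free sterols, compared with untreated control.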

[6] = test system: Leishmania amazonensis; assay: Inhibition of sterol biosynthesis in Leishmania mexicana amazonensis promastigotes assessed as reduction in endogenous 5-dehydro episterol level at 0.1 uM after 96 hrs by gas-liquid chromatography; format: functional; design: scale not given: the % may be the effect or the level left; in short: as §1
[7] = test system: Leishmania amazonensis; assay: Inhibition of sterol biosynthesis in Leishmania mexicana amazonensis promastigotes assessed as reduction in exogenous cholesterol level at 0.1 uM after 96 hrs by gas-liquid chromatography; format: functional; design: scale not given: the % may be the effect or the level left; in short: as §1
[8] = test system: Leishmania amazonensis; assay: Inhibition of sterol biosynthesis in Leishmania mexicana amazonensis promastigotes assessed as reduction in exogenous cholesterol level at 0.3 uM after 96 hrs by gas-liquid chromatography; format: functional; design: scale not given: the % may be the effect or the level left
In short: (§2)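 Promastigotes grown in liver infusion-tryptose medium with lactalbumin and 10% fetal calf serum at 26°C, static; drug added at 0.5 × 10⁷ to 1 × 10⁷ cells/ml and cells exposed for 96 h. Total lipids extracted; neutral lipids separated from polar lipids by silicic acid column chromatography; free sterols quantified by capillary gas-liquid chromatography and mass spectrometry as mass % of total sterols.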

[9] = test system: Plasmodium falciparum; assay: Antiplasmodial activity after 48 hrs against chloroquine and pyrimethamine-resistant Plasmodium falciparum K1 in human erythrocytes by [3H]hypoxanthine uptake; format: functional, organism-based
In short: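 P. falciparum K1 in human red cells in RPMI 1640 with 5% Albumax, exposed to serial drug dilutions. Incubated 48 h at 37°C under reduced oxygen, then 0.5 μCi [³H]hypoxanthine per well for 24 h more. Cells harvested onto glass-fibre filters and counted by scintillation. Result expressed as % of untreated control, with IC50 from sigmoidal curve. Duplicate, plus an independent repeat for actives.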

[10] = test system: Trypanosoma brucei rhodesiense; assay: Trypanocidal activity against Trypanosoma brucei rhodesiense STIB 900 bloodstream form after 72 hrs by resazurin assay; format: functional, organism-based; conditions: STIB 900, 72 h
In short: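 T. b. rhodesiense STIB 900 bloodstream forms in MEM with 2-mercaptoethanol and 15% heat-inactivated horse serum, with serial drug dilutions. Incubated 72 h at 37°C in 5% CO2. Resazurin added for 2–4 h more, fluorescence read at ex 536/em 588 nm. IC50 from sigmoidal curve. Duplicate, with an independent repeat for actives.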

[11] = target: T2, Farnesyltransferase, putative (Leishmania major, UniProt Q4Q5W4); assay: Inhibition of Leishmania major recombinant squalene synthase expressed in Escherichia coli by liquid scintillation counter
T2 sequence (Q4Q5W4 whole entry): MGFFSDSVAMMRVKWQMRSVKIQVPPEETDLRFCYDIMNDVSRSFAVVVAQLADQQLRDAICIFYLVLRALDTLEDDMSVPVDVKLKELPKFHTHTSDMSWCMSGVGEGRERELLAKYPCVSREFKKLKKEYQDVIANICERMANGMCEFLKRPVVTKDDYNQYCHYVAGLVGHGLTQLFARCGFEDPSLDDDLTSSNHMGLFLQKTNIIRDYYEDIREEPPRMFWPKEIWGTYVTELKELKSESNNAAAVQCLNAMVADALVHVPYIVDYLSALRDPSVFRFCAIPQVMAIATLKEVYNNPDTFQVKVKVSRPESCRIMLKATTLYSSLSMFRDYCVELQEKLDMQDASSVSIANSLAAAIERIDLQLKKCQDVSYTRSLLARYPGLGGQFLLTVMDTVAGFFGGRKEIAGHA
In short: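 Soluble E. coli extract expressing L. major SQS truncated by 16 N-terminal and 40 C-terminal residues. Buffer: 50 mM phosphate pH 7.4, 20 mM MgCl2, 5 mM CHAPS, 1% Tween 80, 10 mM DTT, BSA, 0.25 mM NADPH, and a glucose-6-phosphate/G6PDH regenerating system. Substrate 0.5 μM radiolabelled farnesyl pyrophosphate. Squalene band counted by scintillation. IC50 from hyperbolic plot of five concentrations in duplicate, usually run twice.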

[12] = test system: Leishmania amazonensis; assay: Inhibition of sterol biosynthesis in Leishmania mexicana amazonensis promastigotes assessed as reduction in endogenous episterol level at 0.3 uM after 96 hrs by gas-liquid chromatography; format: functional; design: scale not given: the % may be the effect or the level left; in short: as §2
[13] = test system: Leishmania amazonensis; assay: Inhibition of sterol biosynthesis in Leishmania mexicana amazonensis promastigotes assessed as reduction in endogenous 5-dehydro episterol level at 0.3 uM after 96 hrs by gas-liquid chromatography; format: functional; design: scale not given: the % may be the effect or the level left; in short: as §2
[14] = test system: Trypanosoma cruzi; assay: Antitrypanosomal activity against trypomastigotes of Trypanosoma cruzi Tulahuen C2C4 containing lacZ gene in rat L6 cells after 4 days by chlorophenol red-beta-D-galactopyranoside/Nonidet assay; format: functional, organism-based; conditions: Tulahuen C2C4, L6, 96 h
In short: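 L-6 rat myoblasts seeded at 2,000 cells/well in RPMI 1640 with 10% FBS and 2 mM L-glutamine. After 24 h, 5,000 T. cruzi Tulahuen C2C4 lacZ trypomastigotes added with serial drug dilution. Incubated at 37°C in 5% CO2 for 4 days. CPRG/Nonidet substrate added and colour read at 540 nm after 2–4 h. IC50 from sigmoidal curve. Duplicate determinations.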

[15] = test system: Leishmania amazonensis; assay: Inhibition of sterol biosynthesis in Leishmania mexicana amazonensis promastigotes assessed as reduction in endogenous 5-dehydro episterol level at 3 uM after 96 hrs by gas-liquid chromatography; format: functional; design: scale not given: the % may be the effect or the level left; in short: as §1
[16] = test system: Leishmania amazonensis; assay: Inhibition of sterol biosynthesis in Leishmania mexicana amazonensis promastigotes assessed as reduction in exogenous cholesterol level at 10 uM after 96 hrs by gas-liquid chromatography; format: functional; design: scale not given: the % may be the effect or the level left; in short: as §1
[17] = test system: Leishmania amazonensis; assay: Inhibition of sterol biosynthesis in Leishmania mexicana amazonensis promastigotes assessed as reduction in exogenous cholesterol level at 3 uM after 96 hrs by gas-liquid chromatography; format: functional; design: scale not given: the % may be the effect or the level left; in short: as §1
[18] = test system: Leishmania amazonensis; assay: Inhibition of sterol biosynthesis in Leishmania mexicana amazonensis promastigotes assessed as reduction in endogenous 5-dehydro episterol level at 10 uM after 96 hrs by gas-liquid chromatography; format: functional; design: scale not given: the % may be the effect or the level left; in short: as §1
[19] = test system: Leishmania amazonensis; assay: Inhibition of sterol biosynthesis in Leishmania mexicana amazonensis promastigotes assessed as reduction in endogenous episterol level at 10 uM after 96 hrs by gas-liquid chromatography; format: functional; design: scale not given: the % may be the effect or the level left; in short: as §1
[20] = test system: Leishmania amazonensis; assay: Inhibition of sterol biosynthesis in Leishmania mexicana amazonensis promastigotes assessed as reduction in endogenous episterol level at 3 uM after 96 hrs by gas-liquid chromatography; format: functional; design: scale not given: the % may be the effect or the level left; in short: as §1
[21] = test system: Leishmania amazonensis; assay: Inhibition of sterol biosynthesis in Leishmania mexicana amazonensis promastigotes assessed as reduction in endogenous cholesta-5,7,24-trien-3beta-ol level at 1 uM after 96 hrs by gas-liquid chromatography; format: functional; design: scale not given: the % may be the effect or the level left; in short: as §1
[22] = test system: Leishmania amazonensis; assay: Inhibition of sterol biosynthesis in Leishmania mexicana amazonensis promastigotes assessed as reduction in endogenous cholesta-5,7,24-trien-3beta-ol level at 3 uM after 96 hrs by gas-liquid chromatography; format: functional; design: scale not given: the % may be the effect or the level left; in short: as §1
[23] = test system: Leishmania amazonensis; assay: Inhibition of sterol biosynthesis in Leishmania mexicana amazonensis promastigotes assessed as reduction in endogenous 5-dehydro episterol level at 1 uM after 96 hrs by gas-liquid chromatography; format: functional; design: scale not given: the % may be the effect or the level left; in short: as §1
[24] = test system: Leishmania amazonensis; assay: Inhibition of sterol biosynthesis in Leishmania mexicana amazonensis promastigotes assessed as reduction in endogenous cholesta-7,24-dien-3beta-ol level at 1 uM after 96 hrs by gas-liquid chromatography; format: functional; design: scale not given: the % may be the effect or the level left; in short: as §1
[25] = test system: Leishmania amazonensis; assay: Inhibition of sterol biosynthesis in Leishmania mexicana amazonensis promastigotes assessed as reduction in endogenous episterol level at 1 uM after 96 hrs by gas-liquid chromatography; format: functional; design: scale not given: the % may be the effect or the level left; in short: as §1
[26] = test system: Leishmania amazonensis; assay: Inhibition of sterol biosynthesis in Leishmania mexicana amazonensis promastigotes assessed as reduction in endogenous cholesta-7,24-dien-3beta-ol level at 3 uM after 96 hrs by gas-liquid chromatography; format: functional; design: scale not given: the % may be the effect or the level left; in short: as §1
[27] = test system: Leishmania amazonensis; assay: Inhibition of sterol biosynthesis in Leishmania mexicana amazonensis promastigotes assessed as reduction in exogenous cholesterol level at 1 uM after 96 hrs by gas-liquid chromatography; format: functional; design: scale not given: the % may be the effect or the level left; in short: as §1

Structure (SMILES) | IC50 [1] [µM] | IC50 [2] [µM] | MIC [3] [µM] | IC50 [4] [µM] | Activity [8] [%] | IC50 [9] [µM] | IC50 [10] [µM] | IC50 [11] [µM] | Activity [12] [%] | Activity [13] [%] | IC50 [14] [µM] | Activity [15] [%] | Activity [16] [%] | Activity [17] [%] | Activity [20] [%] | Activity [23] [%] | Activity [25] [%] | Activity [27] [%] | other results
C1=C(c2ccc(OCc3ccccc3)cc2)C2CCN1CC2 | 1.1 | 0.25 | 0.3 (≈ 0.0874 µg/mL) | 47.2 | 52.9 | 4.8 | 1.1 | 0.1 | 22.9 | 24.2 | 3.1 |  |  |  |  |  |  |  | Activity [5]: 15.4%; Activity [6]: 53%; Activity [7]: 31.6%
CCOC(=O)Cc1ccc(C#CC2(O)CN3CCC2CC3)cc1 (stereo not given) | 17.3 | 0.66 | 10 (≈ 3.13 µg/mL) | > 287 |  | 10 | 258 | 0.97 |  |  | 25.6 | 48.6 | 62.3 | 28.4 | 23 |  |  |  | Activity [18]: 18.9%; Activity [19]: 18.8%
OC[C@@H]1CC2CCN1C[C@@H]2C#Cc1ccc(-c2ccccc2)cc1 (stereo not given in full) | 18.5 |  | 3 (≈ 0.952 µg/mL) | 10.7 |  | 0.6 | 1.2 | > 1 |  |  | 5.6 | 33.7 | >99 | 25.2 | 9.3 | 36.4 | 4.4 | 10.3 | Activity [21]: 41.7%; Activity [22]: 24.8%; Activity [24]: 7.2%; Activity [26]: 7%
COc1ccc2cc(C3=CN4CCC3CC4)ccc2c1 | 1.4 | 2.8 | 0.3 (≈ 0.0796 µg/mL) | 98.8 | 13.9 | 9 | 2.2 | 0.49 | 13.4 | 72.7 | 10.2 |  |  |  |  | 43 | 15.8 | 41.2 | 
